# Screening results: PubChem BioAssay, Johns Hopkins Ion Channel Center
# Hits are enriched below; roughly 3.8% of the tested compounds scored in any of these assays.
# hERG protect: hERG (human) protection from proarrhythmic block; Q12809; CHO-hERG, FluxOR thallium flux, dofetilide IC70 present; activation (rescue from dofetilide block), less the hit threshold, % at 10 µM; actives 0.51% (n = 310,000); AID 1511;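 active = activation above the mean of controls blocked by dofetilide plus 5 SD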;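 also: thallium influx through hERG after potassium depolarization seen as dye fluorescence rise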
# KCNQ1 block: blocks the human KCNQ1 potassium channel; CHO-K1 KCNQ1, FluxOR thallium flux fluorescence; stronger effect = higher value; actives 1.3% (n = 310,000); P51787; B-score at 10 µM;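 active = compounds whose thallium flux B-score, printed positive for inhibition, exceeds three library SD while starting fluorescence stays within three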;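 also: channel opened by potassium depolarization with thallium stimulus after 20 min compound exposure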
# KCNQ1 pot: human KCNQ1 channel potentiation or activation | P51787 | CHO-K1 KCNQ1, thallium flux FluxOR fluorescence; stronger effect = higher value | B-score at 10 µM | actives 0.35% (n = 310,000) | AID 2648;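 active = fluorescence ratio B-score, a plate-corrected score, at least three library SD, with initial intensity B-score within 5 SD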
#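 assay system = CHO-K1 cells stably expressing KCNQ1 | medium = assay buffer, equal DMSO in all wells | timing = 37 °C overnight plating, 90-min dark dye load, 20-min compound pretreatment | measured by = kinetic FluxOR thallium fluorescence, 10-s 1-Hz baseline, 110-s post-stimulus read | measure = fluorescence change relative to baseline, converted to B score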
# Kir21 block: inhibitors of mouse Kir2.1 inward-rectifier potassium channel; HEK293-Kir2.1, FluxOR thallium flux fluorescence; stronger effect = lower value; AID 1672; actives 0.85% (n = 310,000); B-score at 10 µM; P35561;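 active = fluorescence ratio B-score at or below minus 3 SD of library scores, with starting-brightness B-score within 2 SD, cut at about -4.2 in these data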;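 also: channel flux triggered by added potassium and thallium sulfate stimulus; B-score of peak minus minimum fluorescence over baseline after thallium stimulus; more negative B-score means stronger Kir2.1 block with less thallium influx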
# KCNK3 inh: human KCNK3 channel inhibition, primary screen; O14649; CHO-KCNK3 thallium flux, FluxOR fluorescence; stronger effect = lower value; B-score at 10 µM; actives 0.84% (n = 340,000); AID 602410;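 active = B-score under library mean minus 4 SD, starting fluorescence ratio at most library mean plus 5 SD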;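 also: more negative B-score means stronger inhibition of thallium flux through KCNK3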
# KCNK9 block: blocks the human KCNK9 two-pore domain potassium channel | HEK293 KCNK9, FluxOR thallium flux fluorescence; stronger effect = lower value | Q9NPC2 | actives 1.2% (n = 310,000) | B-score at 10 µM;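 active = ratio B-score over 3 SD below the library mean, with starting fluorescence within 5 SD of its mean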;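 also: negative B-score means less thallium flux so channel inhibition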
# Target sequence (Q9NPC2 whole entry, looked up, the tested form may be a part): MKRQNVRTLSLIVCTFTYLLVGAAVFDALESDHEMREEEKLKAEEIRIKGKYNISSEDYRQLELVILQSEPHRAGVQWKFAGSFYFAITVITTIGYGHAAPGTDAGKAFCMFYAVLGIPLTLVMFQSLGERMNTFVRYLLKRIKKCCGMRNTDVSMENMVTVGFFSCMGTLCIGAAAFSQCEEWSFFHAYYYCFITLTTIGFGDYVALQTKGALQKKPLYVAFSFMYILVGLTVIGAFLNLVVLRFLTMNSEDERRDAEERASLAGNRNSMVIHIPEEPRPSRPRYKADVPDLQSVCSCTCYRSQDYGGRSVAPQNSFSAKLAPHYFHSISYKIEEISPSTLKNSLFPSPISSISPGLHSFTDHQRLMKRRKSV
# KCNK9 block conf: confirmation of human KCNK9 potassium channel inhibitors; shares compounds with KCNK9 block; HEK293 KCNK9 cells, FluxOR thallium flux fluorescence; inhibition, % at 10 µM; actives 43% (n = 4,900); AID 492992;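 active = thallium signal inhibited by more than 5 SD of the compound-free buffer control wells, on both duplicate plates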;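 also: 0% = assay buffer control wells without compound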
# Kir21 sel: tests whether KCNK9 modulators also affect mouse Kir2.1; shares compounds with KCNK9 block; Kir2.1 cells, FluxOR thallium flux fluorescence; inhibition, % at 10 µM; actives 4% (n = 4,900); AID 492993;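 active = thallium signal drop more than 5 SD beyond the mean of the no-compound control wells, seen in both duplicate plates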;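 also: signal is fluorescence rise after thallium addition divided by baseline fluorescence; plate controls were assay buffer only for no effect and full block by chlorpromazine control for full effect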
# HEK293 Tl ctr: non-induced cell nonspecific activity of KCNK9 modulators; inhibition, % at 10 µM; non-induced KCNK9-HEK293, FluxOR thallium flux; shares compounds with KCNK9 block; actives 40% (n = 4,900);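 active = thallium signal drop beyond 5 SD of the untreated control mean, on both duplicate plates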;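 also: plate controls were buffer only IC0 wells for no effect and SID17386958 at its maximal inhibitory level for full effect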
# Starred values were filed as active, the others as inactive; i = inactive; nt = no result shown.
SMILES,hERG protect,KCNQ1 block,KCNQ1 pot,Kir21 block,KCNK3 inh,KCNK9 block,KCNK9 block conf,Kir21 sel,HEK293 Tl ctr
CC(C)(C)C(=O)N1CCN(c2ncnc3scc(-c4ccccc4)c23)CC1,-9,i,i,1.2,i,i,nt,nt,nt
COc1ccccc1CCN1CCCC(CN(C)CC(C)(C)CO)C1 (configuration not stated),-5,i,i,-1,i,i,nt,nt,nt
COc1ccc(Cl)cc1NC(=O)CSc1nnc(C2CC2)n1N,nt,nt,nt,nt,i,nt,nt,nt,nt
CCOCCCNc1nc2c(C)cccn2c(=O)c1/C=C1\SC(=S)N(CC(C)C)C1=O,-12,i,i,0.19,i,i,nt,nt,nt
CC(C)CN1C(=S)SC(C)(C)C1n1oc(=O)n(-c2ccccc2)c1=O (configuration not stated),-1,i,i,-0.61,i,i,i,i,i
COc1ccccc1OCCOc1ccc(/C=C2/C(=N)N3OC(C)=CC3=NC2=O)cc1OC,-7,i,i,-0.03,i,i,nt,nt,nt
CCCc1nc2c(s1)CCc1onc(-c3ccc(Br)cc3)c1-2,-9,i,i,0.01,i,i,nt,nt,nt
COCCCNC(=O)Cn1cc(/C=C(\C#N)C(=O)NC2CCCC2)c2ccccc21,-8,i,i,0.44,i,i,nt,nt,nt
Cc1ccc(CSCC(=O)NCc2ccc(F)cc2)cc1,-4,i,i,-0.3,i,i,nt,nt,nt
CCOC(=O)CN1C(=O)Nc2ccc(Br)cc2C1c1ccccc1 (configuration not stated),-16,i,i,-1.6,i,i,nt,nt,nt
CCOC(=O)C(Cc1c[nH]c2ccccc12)NC(=O)c1ccccc1Br (configuration not stated),-7,i,i,0.2,i,i,nt,nt,nt
COc1ccc(/C=C(\NC(=O)c2cccs2)C(=O)NC(C)(C)C)cc1OC,-1,i,i,-0.89,i,i,nt,nt,nt
CSc1ccc(-c2nc3cnccn3c2Nc2ccc3c(c2)OCO3)cc1,-10,i,i,0.32,i,i,nt,nt,nt
CCOC(=O)c1ccccc1NC(=O)COC(=O)C1CCCC1,-12,i,i,2.2,i,i,nt,nt,nt
CCN(CC(=O)Nc1ccccc1C(F)(F)F)C(=O)c1ccccc1Sc1ccccc1C#N,nt,nt,nt,nt,i,nt,nt,nt,nt
CCNc1nc2c(cnn2C)c(=O)[nH]1,nt,nt,nt,nt,i,nt,nt,nt,nt
CCCCCCCCCn1c2c(c(=N)c3c1CCC3)CCC2,-35,10*,i,-15*,-19*,-16*,62%*,87%*,42%*
CCCCCCCC(=O)NNC(=O)c1c(O)c2ccccc2n(CC)c1=O,-6,i,i,2.9,i,i,i,i,i
N#CC(c1ccccc1)C1CCN(Cc2ccccc2)CC1 (configuration not stated),-8,i,i,-5.2*,i,i,i,i,i
CC(C)N(Cc1ccccc1)S(=O)(=O)c1cccs1,-3,i,i,-4.8*,-11*,-8.5*,40%*,i,37%*
Cc1cccc(N2CCN(C(=S)c3ccc(-c4ccccc4[N+](=O)[O-])o3)CC2)c1,-10,i,i,0.11,i,i,i,i,i
N#Cc1ccc(-c2ccc(Cl)cc2)nc1SCC(=O)c1cccc(Cl)c1,-5,i,i,0.93,i,i,nt,nt,nt
CCOC(=O)c1cnn(-c2ccccc2)c1-n1cccc1C(=O)C(=O)N(CC)CC,-12,i,i,-0.04,i,i,nt,nt,nt
CC(C)C[C@H](NC(=O)OC(C)(C)C)C(=O)N/N=C/C1=Cc2ccccc2OC1C (some centres not stated),-10,i,i,0.23,i,-11*,68%*,i,32%*
Fc1ccc2cc(-c3ccccc3F)ncc2c1,nt,nt,nt,nt,i,nt,nt,nt,nt
SMILES,hERG protect,KCNQ1 block,KCNQ1 pot,Kir21 block,KCNK3 inh,KCNK9 block,KCNK9 block conf,Kir21 sel,HEK293 Tl ctr
Cc1noc(C)c1COc1cccc(C(=O)OC(C)C#N)c1 (configuration not stated),-2,i,i,-0.52,i,i,nt,nt,nt
O=S(=O)(NC1CCC(NS(=O)(=O)c2c(F)cccc2F)CC1)c1ccc2c(c1)OCCO2 (configuration not stated),nt,nt,nt,nt,i,nt,nt,nt,nt
COC1CCCN(Cc2nc(Cc3ccccc3F)no2)C1 (configuration not stated),-8,i,i,0.83,i,i,nt,nt,nt
COc1ccc(CNC(=O)c2cc3cccc(O)c3oc2=N)cc1,-5,i,i,0.67,i,i,nt,nt,nt
COc1ccc(C(CC(=O)O)c2ccc3c(c2)OCO3)cc1 (configuration not stated),-3,i,i,-0.42,i,i,nt,nt,nt
Cc1sc(NC(=O)c2ccccc2)c(C(=O)NC(C)C)c1C,-4,i,i,-1.2,i,i,nt,nt,nt
O=C(c1cc(=O)[nH]c2ccccc12)N1CCN(c2ccc([N+](=O)[O-])cc2)CC1,-14,i,i,0.92,i,i,nt,nt,nt
COc1ccc(S(=O)(=O)N2CCC(C(=O)NCCC(=O)NC3CC3)CC2)cc1,-7,i,i,0.58,i,i,nt,nt,nt
c1ccc(-[n+]2nc(Nc3cccc4ccccc34)sc2-c2c3ccccc3cc3ccccc23)cc1,nt,nt,nt,nt,i,nt,nt,nt,nt
CCCn1c(-c2ccccc2)cc(SC)c(C#N)c1=O,-4,i,i,0.03,i,i,nt,nt,nt
COc1ccc(CC(C)N2CCN(c3cccc(C(F)(F)F)c3)CC2)cc1OC (configuration not stated),-5,i,i,0.31,i,i,i,i,i
O=C(COC(=O)c1cc(=O)[nH]c(=O)[nH]1)Nc1cccc(Cl)c1,nt,nt,nt,nt,i,nt,nt,nt,nt
O=c1cc(N2CCCCC2)c(-c2ccccc2)nn1Cc1ccc(Cl)cc1Cl,-7,9*,i,2.5,i,-21*,80%*,i,46%*
COc1ccc(Br)cc1C(=O)Nc1cccc(-c2nnc(-c3ccco3)o2)c1,-4,i,i,0,i,-12*,60%*,i,i
CCN(CCCn1c(SCC#N)nc2ccccc2c1=O)c1ccccc1,-15,i,i,0.61,-9.3*,-11*,44%*,i,28%*
